These results are taken from publication PMC7644341 (Journal of natural products, 2020).

One data set relates to tubulin. Description: Inhibition of [3H]colchicine binding to tubulin. Conditions: 1.0 μM tubulin, 5.0 μM [3H]colchicine. Summed up: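 Incubation was 10 min at 37 °C, when control binding is about 50% complete. Bound ligand was collected on paired filters and scintillation-counted at least 18 h later. Counts were corrected for filter-bound colchicine without tubulin, and percent inhibition was calculated against no-inhibitor controls.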

Data set [1] relates to A549 human lung cancer cell line. Description: Differential cytotoxicity.
Data set [2] relates to orthotopic 4T1-luc breast tumors. Description: In vivo dynamic bioluminescence imaging. On the set-up: species or system BALB/c mice. Conditions: 180 mg/kg IP single dose. Summed up: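 Cells: 4T1-luc, firefly luciferase-expressing, grown in RPMI1640 with 10% FBS. 10⁶ cells in PBS with 30% Matrigel were implanted into the left upper ventral mammary fat pad of female BALB/cJ mice and grown 11 days to 10–12 mm. Baseline BLI was taken under 2% isoflurane after SC D-luciferin (120 mg/kg). Then a single IP dose of test compound was given (180 mg/kg in DPS, n=3), with vehicle and combretastatin A-4 phosphate (120 mg/kg) controls. Imaging (~20 min) was repeated at 4, 24 and 48 h with fresh luciferin, comparing area under the light-emission curve.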

A further data set has as its system 4T1-luc tumors. Put plainly: H&E histology of harvested tumors. It counts as in vivo, BALB/c mice. Conditions: 180 mg/kg IP. Summed up: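 4T1-luc orthotopic mammary fat pad tumors in female BALB/cJ mice were dosed once IP with test compound (180 mg/kg in DPS vehicle). Tumors were harvested at 72 h, or after further imaging at 96 h, when survivors were killed by cervical dislocation under isoflurane. They were stained with hematoxylin and eosin. Each tumor's histology was matched to its BLI response.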

A short description of the next data set: Non-enzymatic stability. It counts as physicochemical. Conditions: for percent BAPC hydrolysis/cleavage (non-enzymatic) in phosphate buffer: pH 7.4, 48 h.
Data set [3] addresses T1, Rat NADPH-cytochrome P450 oxidoreductase (POR) supersomes (Rattus norvegicus, UniProt P00388).
T1 sequence (P00388 1-678): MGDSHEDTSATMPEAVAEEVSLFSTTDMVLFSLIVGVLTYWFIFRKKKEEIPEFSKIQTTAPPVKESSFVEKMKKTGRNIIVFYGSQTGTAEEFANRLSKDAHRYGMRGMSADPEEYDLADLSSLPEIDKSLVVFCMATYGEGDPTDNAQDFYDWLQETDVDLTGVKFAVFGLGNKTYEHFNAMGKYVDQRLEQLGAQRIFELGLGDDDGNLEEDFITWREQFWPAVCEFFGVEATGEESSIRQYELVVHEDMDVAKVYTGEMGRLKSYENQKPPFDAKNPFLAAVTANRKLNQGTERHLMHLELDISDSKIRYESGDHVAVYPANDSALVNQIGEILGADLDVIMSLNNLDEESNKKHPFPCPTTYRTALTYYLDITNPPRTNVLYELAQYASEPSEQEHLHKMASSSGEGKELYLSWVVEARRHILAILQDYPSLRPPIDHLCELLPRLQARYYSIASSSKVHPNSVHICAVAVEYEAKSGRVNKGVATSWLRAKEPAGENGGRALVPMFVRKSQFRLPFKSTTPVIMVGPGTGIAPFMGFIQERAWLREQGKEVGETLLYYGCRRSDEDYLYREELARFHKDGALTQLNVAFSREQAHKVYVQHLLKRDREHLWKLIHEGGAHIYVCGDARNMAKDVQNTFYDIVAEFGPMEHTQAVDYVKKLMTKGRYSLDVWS
Description: NADPH-cytochrome P450 oxidoreductase cleavage assay. In kind it is in vitro ADME. Conditions: for percent BAPC cleavage by POR: 90 min, anaerobic, 37 °C, NC = no cleavage observed.

Marks after values point to notes of the source that are not given here. Some results are limits rather than exact numbers.

As for `COc1ccc(/C=C\c2cc(OC)c(OC)c(OC)c2)cc1O` [compound 42, combretastatin A-4], the “inhibition of colchicine binding % inhibition ± SD” value with tubulin (compound at 1 μM) came to 84±2%; in the data set on tubulin (compound at 5 μM), 97±0.7%. For `Nc1n[n+]([O-])c2ccccc2[n+]1[O-]` [Tirapazamine], in data set [1] (assays in which drug was washed out after 4 h), the “hypoxia cytotoxicity ratio (HCR)” value is on record as more than 62.

Take `Br.O=[N+]([O-])c1nccn1CC(O)CNCCBr` (centres unmarked) [RB6145]: in data set [1] (A549, GI50 oxic versus anoxic, drug removal step omitted), the “hypoxia cytotoxicity ratio (HCR)” value is more than 3.7. Regarding `COc1ccc(/C=C\c2cc(OC)c(OC)c(OC)c2)cc1OC(C)(C)c1ccc([N+](=O)[O-])s1` [compound 45, (Z)-2-(2-(2-Methoxy-5-(3,4,5-trimethoxystyryl)phenoxy)propan-2-yl)-5-nitrothiophene], the “decrease in light emission (BLI)” value in data set [2] (4 h, two of three mice) is recorded as more than 80%. Moreover, the “depression of light emission (BLI)” value in data set [2] (24 h, the two responding tumors) is more than 75%. Besides, the “light emission (BLI) recovery” value in data set [2] (by 48 h, the two responding tumors) is recorded as “substantial recovery”. Moreover, the “tumor necrosis (H&E)” value with 4T1-luc tumors (BLI-unresponsive tumor) was determined as 47%; with 4T1-luc tumors (tumor showing a strong BLI signal response), 55%. In addition, in “Non-enzymatic stability” (pH 7.4, 24 h), the “stability in phosphate buffer” value is given as “stable”. Moreover, the “percent BAPC cleavage by POR” value in data set [3] was 25%. For the same compound, the “cleavage by POR supersomes” value in data set [3] (24 h, anaerobic conditions) is listed as “Complete cleavage”. On to `COc1cc(/C=C\c2ccc(OC)c(OCc3ccc([N+](=O)[O-])s3)c2O)cc(OC)c1OC` [compound 39, (Z)-3-Methoxy-2-((5-nitrothiophen-2-yl)methoxy)-6-(3,4,5-trimethoxystyryl)phenol], for which the “percent BAPC hydrolysis/cleavage (non-enzymatic) in phosphate buffer” value in “Non-enzymatic stability” is 0^b %. “(Z)-3-Methoxy-2-(2-(5-nitrothiophen-2-yl)propoxy)-6-(3,4,5-trimethoxystyryl)-phenyl-4-methylbenzenesulfonate [compound 23]”: the “percent BAPC hydrolysis/cleavage (non-enzymatic) in phosphate buffer” value in “Non-enzymatic stability” came to 0.84%. Also, the “percent BAPC cleavage by POR” value in data set [3] worked out at 13.5%. For `COc1ccc(/C=C\c2cc(OC)c(OC)c(OC)c2)c(OCc2ccc([N+](=O)[O-])s2)c1O` [compound 37, (Z)-6-Methoxy-2-((5-nitrothiophen-2-yl)methoxy)-3-(3,4,5-trimethoxystyryl)phenol], the “percent BAPC hydrolysis/cleavage (non-enzymatic) in phosphate buffer” value in the data set “Non-enzymatic stability” is 0^b %.

For `COc1ccc(/C=C\c2cc(OC)c(OC)c(OC)c2)c(OC(C)(C)c2ccc([N+](=O)[O-])s2)c1O` [compound 41, (Z)-6-Methoxy-2-((2-(5-nitrothiophen-2-yl)propan-2-yl)oxy)-3-(3,4,5-trimethoxystyryl)phenol], the “spontaneous hydrolysis in pH 7.4 buffer” value in “Non-enzymatic stability” (first 150 min) was “no apparent spontaneous hydrolysis”. In the data set “Non-enzymatic stability” (incubated 24–48 h), the “hydrolysis in pH 7.4 buffer” value is given as “mostly hydrolyzed”. The “percent BAPC hydrolysis/cleavage (non-enzymatic) in phosphate buffer” value in “Non-enzymatic stability” was found to be 100%.

On to `COc1ccc(/C=C\c2cc(OC)c(OC)c(OC)c2)c(OC(C)c2ccc([N+](=O)[O-])s2)c1O` (centres unmarked) [compound 38, (Z)-6-Methoxy-2-(1-(5-nitrothiophen-2-yl)ethoxy)-3-(3,4,5-trimethoxystyryl)phenol], for which the “percent BAPC hydrolysis/cleavage (non-enzymatic) in phosphate buffer” value in “Non-enzymatic stability” is reported as 0.5^c %. Take `COc1cc(/C=C\c2ccc(OC)c3c2OC(C)(c2ccc([N+](=O)[O-])s2)O3)cc(OC)c1OC` (centres unmarked) [compound 36, (Z)-4-Methoxy-2-methyl-2-(5-nitrothiophen-2-yl)-7-(3,4,5-trimethoxystyryl)-benzo[d][1,3]dioxole]: in the data set “Non-enzymatic stability”, the “percent BAPC hydrolysis/cleavage (non-enzymatic) in phosphate buffer” value was determined as 0%. The same measure, in the same setting: for `COc1cc(/C=C\c2ccc(OC)c3c2OC(c2ccc([N+](=O)[O-])s2)O3)cc(OC)c1OC` (centres unmarked) [compound 35, (Z)-4-Methoxy-2-(5-nitrothiophen-2-yl)-7-(3,4,5-trimethoxystyryl)-benzo[d][1,3]dioxole] the value was 0%; for `COc1cc(/C=C\c2ccc(OC)c(OC(C)c3ccc([N+](=O)[O-])s3)c2O)cc(OC)c1OC` (centres unmarked) [compound 40, (Z)-3-Methoxy-2-(1-(5-nitrothiophen-2-yl)ethoxy)-6-(3,4,5-trimethoxystyryl)phenol], 0^c %.
